Assay results published in ChEMBL document CHEMBL5058577, “EUbOPEN Chemogenomics Library 2 (Multiplex)” (2022).

Tested on: HEK-293T
Test: Multiplex assay against HEK293T
Type: toxicity, cell-based
Conditions: human
Summary of the method: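 Live cells were stained at seeding with Hoechst33342, BioTracker Green Microtubule Cytoskeleton Dye, MitoTracker Red and Annexin V Alexa Fluor 680. Following compound addition, they were imaged on a CQ1 microscope at 37°C and 5% CO2 and gated by CellPathfinder machine learning into Hoechst high-intensity objects or normal cells, with normal cells split into healthy, pyknosed or fragmented nuclei and pyknosed cells into mitotic or apoptotic. Tubulin, mitochondrial-mass and membrane-permeability phenotypes are per cents of healthy-nucleus cells.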

[1] = 12 h, 1 µM, compound concentration 1 uM, replicate 1
[2] = 12 h, 1 µM, compound concentration 1 uM, replicate 2
[3] = 12 h, 10 µM, compound concentration 10 uM, replicate 1
[4] = 12 h, 10 µM, compound concentration 10 uM, replicate 2
[5] = 24 h, 1 µM, compound concentration 1 uM, replicate 1
[6] = 24 h, 1 µM, compound concentration 1 uM, replicate 2
[7] = 24 h, 10 µM, compound concentration 10 uM, replicate 1
[8] = 24 h, 10 µM, compound concentration 10 uM, replicate 2
[9] = 48 h, 1 µM, compound concentration 1 uM, replicate 1
[10] = 48 h, 1 µM, compound concentration 1 uM, replicate 2
[11] = 48 h, 10 µM, compound concentration 10 uM, replicate 1
[12] = 48 h, 10 µM, compound concentration 10 uM, replicate 2

COCCn1c(C)c(C)s/c1=N\C(=O)C1C(C)(C)C1(C)C
Population Apoptotic (%) [1]: 37%
Population Fragmented Nuclei (%) [1]: 10%
Population Healthy Nuclei (%) [1]: 77%
Population Hoechst High Intensity Objects (%) [1]: 6%
Population Membrane Permeable-Phenotype (%) [1]: 0%
Population Mitochondria Different-Phenotype (%) [1]: 45%
Population Mitotic Cells (%) [1]: 62%
Population Normal (%) [1]: 93%
Population Pyknosed Nuclei (%) [1]: 12%
Population Tubulin-Different-Phenotype (%) [1]: 29%
Total Cell Count [1]: 335
Population Apoptotic (%) [2]: 41%
Population Fragmented Nuclei (%) [2]: 5%
Population Healthy Nuclei (%) [2]: 82%
Population Hoechst High Intensity Objects (%) [2]: 4%
Population Mitochondria Different-Phenotype (%) [2]: 77%
Population Mitotic Cells (%) [2]: 58%
Population Normal (%) [2]: 95%
Population Tubulin-Different-Phenotype (%) [2]: 26%
Total Cell Count [2]: 304
Population Apoptotic (%) [3]: 77%
Population Fragmented Nuclei (%) [3]: 33%
Population Healthy Nuclei (%) [3]: 52%
Population Hoechst High Intensity Objects (%) [3]: 18%
Population Membrane Permeable-Phenotype (%) [3]: 0%
Population Mitochondria Different-Phenotype (%) [3]: 91%
Population Mitotic Cells (%) [3]: 22%
Population Normal (%) [3]: 81%
Population Pyknosed Nuclei (%) [3]: 13%
Population Tubulin-Different-Phenotype (%) [3]: 67%
Total Cell Count [3]: 80
Population Apoptotic (%) [4]: 53%
Population Fragmented Nuclei (%) [4]: 8%
Population Healthy Nuclei (%) [4]: 75%
Population Hoechst High Intensity Objects (%) [4]: 11%
Population Mitochondria Different-Phenotype (%) [4]: 72%
Population Mitotic Cells (%) [4]: 46%
Population Normal (%) [4]: 88%
Population Pyknosed Nuclei (%) [4]: 16%
Population Tubulin-Different-Phenotype (%) [4]: 38%
Total Cell Count [4]: 315
Population Apoptotic (%) [5]: 19%
Population Fragmented Nuclei (%) [5]: 7%
Population Healthy Nuclei (%) [5]: 81%
Population Hoechst High Intensity Objects (%) [5]: 4%
Population Membrane Permeable-Phenotype (%) [5]: 0%
Population Mitochondria Different-Phenotype (%) [5]: 26%
Population Mitotic Cells (%) [5]: 80%
Population Normal (%) [5]: 95%
Population Pyknosed Nuclei (%) [5]: 11%
Population Tubulin-Different-Phenotype (%) [5]: 20%
Total Cell Count [5]: 447
Population Apoptotic (%) [6]: 35%
Population Fragmented Nuclei (%) [6]: 8%
Population Hoechst High Intensity Objects (%) [6]: 7%
Population Mitochondria Different-Phenotype (%) [6]: 47%
Population Mitotic Cells (%) [6]: 64%
Population Normal (%) [6]: 92%
Population Pyknosed Nuclei (%) [6]: 10%
Population Tubulin-Different-Phenotype (%) [6]: 17%
Total Cell Count [6]: 383
Population Apoptotic (%) [7]: 71%
Population Fragmented Nuclei (%) [7]: 30%
Population Healthy Nuclei (%) [7]: 61%
Population Hoechst High Intensity Objects (%) [7]: 15%
Population Membrane Permeable-Phenotype (%) [7]: 0%
Population Mitochondria Different-Phenotype (%) [7]: 53%
Population Mitotic Cells (%) [7]: 28%
Population Normal (%) [7]: 84%
Population Pyknosed Nuclei (%) [7]: 8%
Population Tubulin-Different-Phenotype (%) [7]: 36%
Total Cell Count [7]: 101
Population Apoptotic (%) [8]: 45%
Population Fragmented Nuclei (%) [8]: 11%
Population Healthy Nuclei (%) [8]: 75%
Population Hoechst High Intensity Objects (%) [8]: 7%
Population Mitochondria Different-Phenotype (%) [8]: 62%
Population Mitotic Cells (%) [8]: 54%
Population Normal (%) [8]: 92%
Population Pyknosed Nuclei (%) [8]: 13%
Population Tubulin-Different-Phenotype (%) [8]: 30%
Total Cell Count [8]: 376
Population Apoptotic (%) [9]: 20%
Population Fragmented Nuclei (%) [9]: 13%
Population Healthy Nuclei (%) [9]: 75%
Population Hoechst High Intensity Objects (%) [9]: 3%
Population Membrane Permeable-Phenotype (%) [9]: 0%
Population Mitochondria Different-Phenotype (%) [9]: 22%
Population Mitotic Cells (%) [9]: 79%
Population Normal (%) [9]: 96%
Population Pyknosed Nuclei (%) [9]: 11%
Population Tubulin-Different-Phenotype (%) [9]: 14%
Total Cell Count [9]: 649
Population Apoptotic (%) [10]: 45%
Population Fragmented Nuclei (%) [10]: 11%
Population Healthy Nuclei (%) [10]: 81%
Population Mitochondria Different-Phenotype (%) [10]: 31%
Population Mitotic Cells (%) [10]: 55%
Population Normal (%) [10]: 97%
Population Pyknosed Nuclei (%) [10]: 7%
Population Tubulin-Different-Phenotype (%) [10]: 12%
Total Cell Count [10]: 567
Population Apoptotic (%) [11]: 60%
Population Fragmented Nuclei (%) [11]: 18%
Population Healthy Nuclei (%) [11]: 73%
Population Hoechst High Intensity Objects (%) [11]: 2%
Population Membrane Permeable-Phenotype (%) [11]: 2%
Population Mitochondria Different-Phenotype (%) [11]: 30%
Population Mitotic Cells (%) [11]: 40%
Population Normal (%) [11]: 97%
Population Pyknosed Nuclei (%) [11]: 8%
Population Tubulin-Different-Phenotype (%) [11]: 31%
Total Cell Count [11]: 191
Population Apoptotic (%) [12]: 38%
Population Fragmented Nuclei (%) [12]: 13%
Population Healthy Nuclei (%) [12]: 79%
Population Hoechst High Intensity Objects (%) [12]: 4%
Population Membrane Permeable-Phenotype (%) [12]: 0%
Population Mitochondria Different-Phenotype (%) [12]: 46%
Population Mitotic Cells (%) [12]: 61%
Population Normal (%) [12]: 95%
Population Pyknosed Nuclei (%) [12]: 6%
Population Tubulin-Different-Phenotype (%) [12]: 24%
Total Cell Count [12]: 493
